L major viab: reduces viability of Leishmania major promastigotes; resazurin fluorescence viability; AID 1063; hit rate 9% among 200,000; inhibition, % at 10 µM; in the data active = inhibition above about 50%;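 note: promastigotes grown with compound for 44 hours at 28 °C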
HCT116 PTEN-null: growth suppressors of cells with PTEN tumor suppressor deletion | hit rate 1.2% among 140,000 | AID 827 | HCT116 PTEN-null viability, CellTiter-Glo, 60 h; stronger effect = lower value | viability, % at 10 µM;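 active = viability at or below a set limit, 4 SD under the median of all tested compounds, cut at about 3.7% in these data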;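 note: PTEN knockout HCT116 line with beta catenin targeted HCT116 as companion control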
Autophagy HCS: modulators of autophagy; MEF GFP-LC3 puncta imaging; test concentration mostly 10 µM; calls only at 10 µM (by protocol); hit rate 0.98% among 190,000; AID 463193;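 active = percentage of spot-positive cells more than 3 SD above its plate mean, without a fluorescence outlier flag or 80% toxicity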;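 note: spot-positive cell cutoff set from DMSO-treated cells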
bCat KO growth: beta-catenin-lacking colon tumor cell growth suppression; HCT116 beta-catenin knockout viability, CellTiter-Glo, 60 h; stronger effect = lower value; viability, % at 10 µM; hit rate 1.5% among 140,000;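 active = viability at or under a set limit, the compound median less 4 SD, cut at about 6% in these data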;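 note: 0% = Hyamine 1622 control at 20 µM and 100% = untreated cell control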
Dynein cargo inh: blocks dynein driven cargo transport along microtubules | z-score, hits read low | AID 1381 | 3617.4 mouse cells, GR-EGFP nuclear translocation imaging; test concentration mostly 20 µM; stimulated with dexamethasone, 1 µM; stronger effect = lower value | hit rate 0.47% among 220,000;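 active = plate z-score of nuclear minus cytoplasmic receptor signal below a set negative limit, without overly bright fluorescence or cell loss, cut at about -3.5 in these data, passing the limit was not always enough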;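 note: z-score of nuclear minus cytoplasmic ring GR-EGFP intensity difference per well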
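Buffer or medium: tet-free medium with charcoal-stripped serum / Also added: dexamethasone agonist, 1.0 µM final, for 30 min / Timing: induction 48 h, compound 1 h, agonist 30 min / Measured by: high-content fluorescence imaging after fixation / Read-out: nuclear-to-cytoplasmic GR-EGFP distribution per well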
* = called active by the depositor; i = inactive; nt = not tested or not shown; + = active, no number. Most compounds without a hit are left out; they make up all but 9.2% or so of the library.

SMILES	L major viab	HCT116 PTEN-null	Autophagy HCS	bCat KO growth	Dynein cargo inh
NC(=O)CSc1nc2sc3c(c2c2ncnn12)CCCC3	6.3	106.1	i	84.5	0.797
CS(=O)(=O)N1CCCC(C(=O)NCCN2CCC(Cc3ccccc3)CC2)C1 (stereo not given)	88.8*	92.5	i	81.4	-0.251
C=CCNC(=O)c1onc(CCl)c1C(=O)OC	100.7*	92.3	i	93.3	1.11
CCC(=O)N1CCN(c2ccc(NC(=S)NC(=O)c3cccc([N+](=O)[O-])c3)cc2)CC1	-4.2	91.2	i	89.3	nt
COc1ccc(Cl)cc1C(=O)NNC(=O)c1cccc([N+](=O)[O-])c1	1.5	nt	i	nt	0.318
CCCOc1cc(CC(=O)NCc2ccco2)ccc1OC	1.8	89.2	i	98.0	-0.329
CCC(C)(C)n1nnnc1CN(Cc1ccc(Cl)cc1)Cc1ccco1	56.4*	45.7	i	43.9	0.306
Nc1ccc(N2CCCCC2)cc1N1CCCCC1	100.2*	2.5*	i	3.2*	-0.816
O=C(NCCO)c1cc2c(s1)CCC2	-2.4	93.9	i	86.6	1.14
O=C(N/N=C/c1ccccn1)c1cccs1	77.2*	nt	i	nt	-0.162
CN(C)C(=O)/C(C#N)=C\c1cc(Br)c(Sc2ccc(Cl)cc2)o1	19.1	12.6	i	20.7	-0.266
O=C(NCC1CCCO1)c1cc2c(=O)[nH]c3ccccc3c2s1 (stereo not given)	4.5	nt	i	nt	-0.794
O=C(N/N=C/c1cc2ccccc2[nH]1)c1ccccc1Cl	nt	nt	nt	nt	-0.529
N/C(Cc1cccs1)=N\OC(=O)COc1ccc(Cl)cc1Cl	0.9	84.0	i	98.2	1.87
O=C(NCCN1CCOCC1)c1ccc(NC(=O)C2COc3ccccc3O2)cc1 (stereo not given)	-5.2	nt	i	nt	0.197
CCN=c1sc2ccccc2n1CC(O)COc1ccccc1 (stereo not given)	99.5*	73.1	i	77.1	-1.01
Cc1ccc(-c2cc(C(F)F)n3ncc(C(=O)N4CCN5CCCC5C4)c3n2)cc1 (stereo not given)	55.2*	65.8	i	77.4	1.41
Cc1ccc(OCCn2cnc3cc([N+](=O)[O-])ccc3c2=O)cc1	22.6	nt	+	nt	-0.0162
O=C(N/N=C/c1ccccn1)c1cc(-c2ccc(Br)cc2)nc2ccccc12	nt	nt	nt	nt	0.962
COc1ccc(OC)c2c1CCC2=O	-4.2	95.0	i	90.3	-0.457
O=C1CN(C(=O)/C=C/c2ccc(Cl)cc2Cl)CCN1	-0.6	nt	i	nt	0.373
Cc1cc(O)ccc1N1C(=O)c2cccc3cc([N+](=O)[O-])cc(c23)C1=O	87.8*	nt	i	nt	-0.8
CCOc1cccc2cc(-c3cn4cc(C)ccc4n3)c(=O)oc12	3.1	1.3*	+	1.1*	-1.11
Cc1nn(CC#N)c(=O)n1-c1ccc(Cl)cc1	-1.8	nt	+	nt	-0.161
CCOCCCNC(=O)Cc1ccc(OC)c(OC)c1	-3.9	115.4	i	95.8	1.56
SMILES	L major viab	HCT116 PTEN-null	Autophagy HCS	bCat KO growth	Dynein cargo inh
COc1cccc(NC(=O)C2(S(=O)(=O)c3ccc(Cl)cc3)CC2)c1	nt	nt	nt	nt	-0.234
CC(NC(=O)Cn1cccc1C(=O)c1ccccc1)c1ccc2c(c1)OCCO2 (stereo not given)	88.5*	nt	i	nt	1.93
COc1ccc(-c2nn(CC(=O)N(C)C)c(=O)c3ccccc23)cc1	-6.8	101.0	i	96.4	0.726
Cc1cc(Nc2ccc(Cl)cc2)nc(NCc2ccccc2)n1	100.5*	1.4*	i	1.1*	-0.148
CC1(C)CC(=O)c2c(nc(SCC(=O)Nc3nsc(-c4ccccc4)n3)c(C#N)c2-c2ccccc2)C1	69.1*	46.4	i	43.0	0.13
O=C(CNC(=O)c1cccc(Br)c1)N/N=C/c1cn[nH]c1-c1ccccc1	67.1*	90.6	i	93.6	0.0301
CC(C)(C)c1ccc(OCc2ccc(C(=O)N/N=C/c3ccc(O)c(O)c3)cc2)cc1	100.0*	nt	i	nt	-2.07
Cc1cc(S(=O)(=O)N2CCCOC2CNC(=O)C(=O)NCc2ccco2)ccc1F (stereo not given)	0.1	nt	i	nt	0.0372
COc1ccc(-c2nc(-c3ccc4c(c3)OCO4)[nH]c2-c2ccc(OC)cc2)cc1	90.2*	14.2	i	24.7	-0.747
O=C(NCc1ccncc1)C12CC3CC(CC(C3)C1)C2	2.8	92.5	i	99.7	0.965
CCCCCCCCCn1c2c(c(=N)c3c1CCC3)CCC2	100.4*	1.6*	i	1.9*	-2.09
CC(=O)Nc1cccc(C(=O)/C=C/c2ccc(/C=C/C(=O)c3cccc(NC(C)=O)c3)cc2)c1	79.8*	1.8*	i	4.2*	-2.07
COc1cccc(Oc2nnnn2-c2ccccc2)c1	5.9	105.8	i	97.3	0.0775
CCOc1ccccc1N1CCN(C(=O)c2cc3c(s2)CCC3)CC1	68.0*	83.4	i	92.9	0.261
COc1ccc(C(=O)NC(=S)N(Cc2ccccc2)Cc2ccccc2)cc1	89.8*	22.5	i	20.7	0.373
O=C(O)/C(=C\c1ccccc1OC(F)F)Sc1nnc(-c2ccc(F)cc2)o1	31.8	nt	i	nt	-0.847
CCO/C(C)=N/n1c2nc3ccccc3nc2c2c(=O)n(Cc3ccccc3Cl)c(C)nc21	36.5	67.2	i	76.6	-0.13
COc1ccc(NC(=O)c2ccc(NC(=O)CN(C)CC(=O)Nc3c(C)cccc3C)cc2)cc1	nt	nt	nt	nt	2.3
CC1(C)N=c2ccc([N+](=O)[O-])c(N)c2=[N+]1[O-]	nt	nt	nt	nt	-0.0388
COc1cc(C(=O)Oc2ccccc2/C=N/NC(=O)c2ccc(C)c(Cl)c2)cc(OC)c1OC	6.6	2.7*	i	5.2*	0.42
Cc1ccc(N2CN(Cc3ccco3)CNC2=S)c(C)c1	49.0	98.0	i	100.9	-0.0455
Cc1cc(C)cc(NC(=O)COc2ccc3c(C)c(Cc4ccccc4)c(=O)oc3c2)c1	93.9*	68.1	i	60.7	0.432
C=CCNC(=O)c1ccccc1NC(=O)c1ccccc1SC	-1.3	nt	i	nt	-0.229
CCCc1ccc(C#N)c(SC2CC(=O)N(c3ccc(OC)cc3)C2=O)n1 (stereo not given)	2.9	nt	i	nt	-1.16
COc1ccc2[nH]c(C)c(CCN(Cc3cccs3)C(=S)Nc3ccccc3)c2c1	46.3	55.3	i	59.9	-0.535
SMILES	L major viab	HCT116 PTEN-null	Autophagy HCS	bCat KO growth	Dynein cargo inh
O=C(CCNC(=O)c1ccco1)Nc1ccc(Cl)cc1	4.2	nt	i	nt	-0.313
CCCCOc1ccc(C(O)C(CN2CCOCC2)c2ccccc2)cc1 (stereo not given)	nt	nt	nt	nt	0.412
C=C1CC(C)OC(c2ccccc2OCC(O)CN2CCCCC2)C1 (stereo not given)	13.8	80.5	i	85.2	-0.197
C=CCCCCCCCCC(=O)Nc1c[nH]c(=O)[nH]c1=O	93.4*	77.5	i	68.0	1.2
Clc1ccc(C(c2nnnn2C2CCCC2)N2CCN(c3nc4ccccc4s3)CC2)cc1 (stereo not given)	96.8*	nt	i	nt	-0.463
Cc1cc(OCC(=O)NCCO)cc(C)c1Cl	-2.1	100.5	i	102.0	1.17
